For orientation: pEC50 means −log10 of the EC50, conventionally taken in molar units. As usually defined, the Emax is the greatest response seen or fitted, relative to the assay's reference. In general, AUC refers to the area under the concentration-time curve, a measure of exposure. Read a low AUC as low exposure.

The values below come from ChEMBL document CHEMBL1909630, “Azaxanthene based selective glucocorticoid receptor modulators: design, synthesis, and pharmacological evaluation of (S)-4-(5-(1-((1,3,4-thiadiazol-2-yl)amino)-2-methyl-1-oxopropan-2-yl)-5H-chromeno[2,3-b]pyridin-2-yl)-2-fluoro-N,N-dimethylbenzamide (BMS-776532) and its methylene homologue …” (J Med Chem, 2011).

pEC50: −log10 of the molar value. Active and inactive are the calls of the source. The rule behind the calls is not given here.

Series [1] concerns the target T1, Glucocorticoid receptor (Homo sapiens, UniProt P04150).
T1 sequence (P04150 whole entry): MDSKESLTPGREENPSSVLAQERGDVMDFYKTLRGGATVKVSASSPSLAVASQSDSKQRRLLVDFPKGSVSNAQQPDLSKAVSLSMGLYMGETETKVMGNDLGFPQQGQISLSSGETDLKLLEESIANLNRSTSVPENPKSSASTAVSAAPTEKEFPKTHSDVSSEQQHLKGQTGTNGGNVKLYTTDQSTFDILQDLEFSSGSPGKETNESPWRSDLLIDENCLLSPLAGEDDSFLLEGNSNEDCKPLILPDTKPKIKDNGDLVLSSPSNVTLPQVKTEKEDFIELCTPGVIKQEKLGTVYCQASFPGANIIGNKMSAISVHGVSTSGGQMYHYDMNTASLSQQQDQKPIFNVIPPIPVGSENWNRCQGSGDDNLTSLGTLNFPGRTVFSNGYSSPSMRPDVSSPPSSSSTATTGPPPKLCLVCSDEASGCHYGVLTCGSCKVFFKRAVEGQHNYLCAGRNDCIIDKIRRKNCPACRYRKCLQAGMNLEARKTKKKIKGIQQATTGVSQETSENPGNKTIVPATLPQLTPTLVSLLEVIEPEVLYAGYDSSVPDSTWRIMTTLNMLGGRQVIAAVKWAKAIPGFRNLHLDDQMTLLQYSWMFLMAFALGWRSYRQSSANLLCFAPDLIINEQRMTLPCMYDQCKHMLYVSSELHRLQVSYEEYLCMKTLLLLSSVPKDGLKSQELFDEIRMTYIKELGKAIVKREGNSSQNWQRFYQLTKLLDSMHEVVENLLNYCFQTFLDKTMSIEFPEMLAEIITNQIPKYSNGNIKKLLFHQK
Put plainly: Transactivation activity at GR-alpha in human NP1 Hela cells assessed as induction of GAL4-DBD after 20 hrs by luciferase reporter gene assay. It is filed as cell-based. In general terms: Reporter assays use an easily measured gene product as a stand-in for the process of interest.

For series [2], the target named is T1, Glucocorticoid receptor. Put plainly: Transactivation activity at glucocorticoid receptor alpha human 13D3/Huh7 cells assessed as induction of TAT activity after 4 hrs by spectrophotometry. It is filed as cell-based, Huh-7.
Series [3] relates to MG-63. Put plainly: Induction of glutamine synthase expression in human MG63 cells after overnight incubation by spectrophotometry relative to prednisolone. It is filed as cell-based.
Series [4] relates to Blood. Kind of series: Antiinflammatory activity in human whole blood assessed as inhibition of LPS-induced TNFalpha production after overnight incubation by ELISA. The series is classed as functional, tissue-based. The gist of the method:
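Whole blood from two donors per experiment was collected into ACD-A. Compounds were added and the blood was incubated about 20 h at 37 °C under 5% CO2. Blood was then stimulated for 5 h with LPS (final 100 ng/mL, for TNFα) or IL-1β (final 10 ng/mL, for IL-8). Plasma TNFα or IL-8 was measured by ELISA. Efficacy was expressed as % of dexamethasone, and values are means of at least two experiments.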

Series [5] in a line: AUC in Sprague-Dawley rat at 50 mg/kg, po. The series is classed as ADME, organism-based. Also on record: dose 50 mg/kg, route oral. The conditions noted are these: plasma. The gist of the method: (§1)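 Male Sprague-Dawley rats received a single intravenous (1 mg/kg) or oral (10 or 50 mg/kg) dose. Plasma pharmacokinetic parameters were derived from these profiles.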
A short description of series [6]: Oral bioavailability in Sprague-Dawley rat at 50 mg/kg. The series is classed as ADME, organism-based. The note with it: in vivo. The gist of the method: as §1
Series [7] concerns Rattus norvegicus. Kind of series: Antiinflammatory activity in po dosed Freund's complete adjuvant-induced Lewis rat arthritis model assessed as reduction in progression of arthritis. The series is classed as functional, organism-based. In a few lines: (§2)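 Male Lewis rats were inoculated with Mycobacterium butyricum in incomplete Freund's adjuvant. Oral dosing was daily and preventative, running from day 0 to day 21. Onset and progression of arthritis were followed, and ED50 was estimated from the dose response.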

The subject of series [8] is Rattus norvegicus. Put plainly: Antiinflammatory activity in Freund's complete adjuvant-induced Lewis rat arthritis model assessed as reduction in paw swelling at 50 mg/kg/day, po qd for 21 days. The series is classed as functional, organism-based. The gist of the method: as §2
Series [9] has as its system Rattus norvegicus. Put plainly: Antiinflammatory activity in Freund's complete adjuvant-induced Lewis rat arthritis model assessed as reduction in paw swelling at 25 mg/kg/day, po qd for 21 days. It is filed as functional, organism-based. In a few lines:
as §2

With `CN(C)C(=O)c1ccc(-c2ccc3c(n2)Oc2ccccc2[C@H]3C(C)(C)C(=O)Nc2nncs2)cc1F`, the pEC50 was 6.62 in [1], 6.82 in series [2] and 6.08 in series [4]. This molecule yielded an Emax in series [3] of 33%. In series [5], this molecule had an AUC of 20200 ng·h/mL. Besides, the bioavailability in series [6] was 119%. In addition, the Activity entry in series [7] is “Dose-dependent effect”. For the same molecule, in series [8], the result was Active.
`CCN(C)C(=O)c1ccc(-c2ccc3c(n2)Oc2ccccc2[C@@H]3C(C)(C)C(=O)Nc2nncs2)cc1F`: the values for the negative-log EC50 (pEC50) in series [1], in series [2] and in [4] were 7.01, 7.06 and 6.42, respectively. In addition, the maximum response (Emax) in [3] worked out at 53%. This molecule yielded an AUC in [5] of 28100 ng·h/mL. For the same molecule, the bioavailability in series [6] amounted to 107%. Moreover, in series [7], the Activity result was “Dose-dependent effect”. Further, in [9], the result was Active.
